The subject of assay [1] is Mus musculus. Nature of the assay: Food intake measured in genetically altered obese diabetic mice(db/db) at 30 mg/kg dose. Format: functional. In short, it runs like this:
(§1)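 Obese diabetic C57BL/KS-db/db mice, single dose at t = 0, n = 8 per group (n = 5 for parent compound). Body weight recorded per mouse at 0 and 24 h; food intake reported as g/mouse/day. Vehicle used as negative control, metformin as positive control.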

For assay [2], the system named is Mus musculus. Kind of assay: Food intake measured in genetically altered obese diabetic mice(db/db) at 100 mg/kg dose; 6 animals died. Format: functional.
The test system of assay [3] is Mus musculus. Nature of the assay: Mean body weight measured in genetically altered obese diabetic mice(db/db) at 100 mg/kg at 0 hr postdose. Format: functional. In short, it runs like this: as §1
Assay [4] relates to Mus musculus. Kind of assay: Change in plasma glucose levels measured in genetically altered obese diabetic mice(db/db) at 30 mg/kg at 24 hr postdose. Format: functional.
In assay [5] the test system is Mus musculus. Kind of assay: Change in plasma glucose levels measured in genetically altered obese diabetic mice(db/db) at 100 mg/kg at 24 hr postdose. Format: functional.
Assay [6] relates to Mus musculus. Nature of the assay: Mean body weight measured in genetically altered obese diabetic mice(db/db) at 30 mg/kg at 24 h postdose. Format: functional. In a few lines:
as §1

The test system of assay [7] is 3T3-L1. Kind of assay: In vitro glucose transport activity in 3T3-LI adipocytes at 3 uM concentration. Format: functional, Mus musculus. In a few lines:
(§2)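 Differentiated 3T3-L1 adipocytes, no added insulin, treated in triplicate for 18 h with compound at 3, 10 or 30 µM. Glucose transport expressed as % (relative to untreated); values are means of triplicate runs, significance by one-tailed independent Student's t-test.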

Assay [8] has as its system 3T3-L1. Nature of the assay: In vitro glucose transport activity in 3T3-LI adipocytes at 30 uM concentration. Format: functional, Mus musculus. In short, it runs like this:
as §2

For assay [9], the system named is Mus musculus. Kind of assay: Change in plasma glucose levels measured in genetically altered obese diabetic mice(db/db) at 30 mg/kg at 3 hr postdose. Format: functional.
Assay [10] relates to Mus musculus. Kind of assay: Mean body weight measured in genetically altered obese diabetic mice(db/db) at 100 mg/kg at 24 hr postdose. Format: functional. In a few lines:
as §1

Assay [11] deals with Mus musculus. Nature of the assay: Change in plasma glucose levels measured in genetically altered obese diabetic mice(db/db) at 100 mg/kg at 3 hr postdose. Format: functional.
For assay [12], the system named is Mus musculus. Nature of the assay: Mean body weight measured in genetically altered obese diabetic mice(db/db) at 30 mg/kg at 0 h postdose. Format: functional. In short, it runs like this: as §1
The subject of assay [13] is 3T3-L1. Kind of assay: In vitro glucose transport activity in 3T3-LI adipocytes at 10 uM concentration. Format: functional, Mus musculus. In a few lines:
as §2

The subject of assay [14] is Mus musculus. Nature of the assay: Mean body weight measured in genetically altered obese diabetic mice(db/db) at 30 mg/kg at 24 hr postdose. Format: functional. In a few lines: as §1
The test system of assay [15] is Mus musculus. Nature of the assay: Mean body weight measured in genetically altered obese diabetic mice(db/db) at 30 mg/kg at 0 hr postdose. Format: functional. In short, it runs like this: as §1
Assay [16] has as its system Mus musculus. Nature of the assay: Food intake measured in genetically altered obese diabetic mice(db/db) at 100 mg/kg dose; 2 animals died. Format: functional.

On to `CCCC[n+]1c2ccccc2cc2[nH]c3ccccc3c21.[Cl-]`, for which the Food intake in the assay with Mus musculus [1] is reported as 6 g mouse-1 day-1; in the assay on Mus musculus [2], 2.6 g mouse-1 day-1. In addition, the Mean body weight in the assay with Mus musculus [3] came out at 45.8 g mouse-1; with Mus musculus [6], 38.6 g mouse-1; in the assay on Mus musculus [10] it was 45.8 g mouse-1; in the assay with Mus musculus [12] it was 38.7 g mouse-1. Also, the Change was -22% with Mus musculus [4], -2.2% in the assay with Mus musculus [5], 4% in the assay on Mus musculus [9] and -33.8% with Mus musculus [11]. The figures for the Glucose transport in the assay with 3T3-L1 [7], in the assay on 3T3-L1 [8] and in the assay on 3T3-L1 [13] were 561%, 490% and 868%, respectively.

Regarding `CC[n+]1c2ccccc2cc2[nH]c3ccccc3c21.[Cl-]`, the Food intake in the assay with Mus musculus [1] turned out to be 5.1 g mouse-1 day-1; in the assay with Mus musculus [16] it was 1 g mouse-1 day-1. Further, the Mean body weight with Mus musculus [14] stood at 41.2 g mouse-1; in the assay on Mus musculus [3], 44.6 g mouse-1; in the assay on Mus musculus [15], 41.7 g mouse-1; in the assay with Mus musculus [10], 43.3 g mouse-1. Moreover, the Change in the assay on Mus musculus [4] was -4.1%; in the assay with Mus musculus [5] it was -26.5%; in the assay on Mus musculus [9] it was -7.7%; with Mus musculus [11], -23.2%. Moreover, the Glucose transport in the assay with 3T3-L1 [7] came out at 197%; in the assay with 3T3-L1 [8], 404%; with 3T3-L1 [13], 228%.
